Active and inactive are the calls of the source. No cut-off for these calls is given here.
Legend:
[1] = tested on: Hepatitis C virus; test: Antiviral activity against HCV J6/JFH/JC1 infected in human Huh7.5 cells assessed as reduction in viral RNA levels incubated for 72 hrs by qRT-PCR analysis; format: functional, organism-based
Summary of the method: (§1)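 Huh7.5 cells seeded 24 h, then infected with wild-type (or mutant) HCV with compound added at the same time. Incubated 72 h. Intracellular HCV RNA measured by qRT-PCR, 2^-ΔCt method, normalized to GAPDH. Eight-step 1:5 serial dilutions in triplicate; EC50 by Reed & Muench; three independent experiments.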

[2] = Cytotoxicity in human Huh7.5 cells assessed as reduction in cell viability incubated for 96 hrs by MTT assay; format: cell-based
Summary of the method: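 Huh7.5 cells seeded 24 h before compound addition. Viability read by MTT at 96 h. Eight-step 1:5 serial dilutions in triplicate; CC50 by Reed & Muench; three independent experiments.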

[3] = tested on: Hepatitis C virus; test: Antiviral activity against HCV J6/JFH/JC1 infected in human Huh7.5 cells incubated for 72 hrs by In-Cell Western assay; format: functional, organism-based, Hepacivirus hominis; conditions: J6/JFH/JC1, Huh7.5, 72 h
Summary of the method: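 Huh7.5 cells infected with HCVcc (MOI 0.1) and treated with compound at the same time for 72 h. Cells fixed with PFA, permeabilized, then stained for HCV Core and GAPDH with IR-dye secondaries. Core signal normalized to GAPDH. Eight-step 1:5 dilutions in triplicate; EC50 by Reed & Muench; mean of three experiments.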

[4] = tested on: Hepatitis C virus; test: Antiviral activity against HCV GS4.3 infected in human Huh7.5 cells assessed as reduction in viral NS3 protein levels at 0.2 to 5 uM incubated for 72 hrs by Western blot assay; format: functional, organism-based; conditions: Hepacivirus hominis
[5] = tested on: Hepatitis C virus; test: Antiviral activity against HCV GS4.3 infected in human Huh7.5 cells assessed as […] at 0.008 to 1 uM incubated with drug for 2 hrs after viral infection and measured after 72 hrs by Western blot assay; format: functional, organism-based; conditions: Hepacivirus hominis
[6] = tested on: Hepatitis C virus; test: Antiviral activity against HCV genotype 1b pseudoparticle infected in human Huh7.5 cells assessed as reduction in viral replication; format: functional, organism-based; conditions: Hepacivirus hominis; subtype 1b
Summary of the method: (§2)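 Genotype 1b or 2a HCV pseudoparticles made by co-transfecting HEK 293T cells with envelope and luciferase-reporter HIV plasmids; input standardized by luciferase. Huh7.5 cells co-incubated with compound and HCVpp for 4 h at 37°C, washed, then luciferase read at 72 h.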

[7] = tested on: Hepatitis C virus; test: Antiviral activity against HCV genotype 2a pseudoparticle infected in human Huh7.5 cells assessed as reduction in viral replication; format: functional, organism-based; conditions: Hepacivirus hominis; subtype 2a; summary of the method: as §2
[8] = tested on: Coxsackievirus B3; test: Antiviral activity against Coxsackievirus B3 infected in Vero cells assessed as reduction in virus-induced cytopathic effect incubated for 48 hrs by Reed-Muench method; format: functional, organism-based; conditions: Enterovirus B
[9] = tested on: Zika virus; test: Antiviral activity against Zika virus infected in Vero E6 cells assessed as reduction in virus-induced cytopathic effect incubated for 96 hrs by CCK8 assay; format: functional, organism-based; conditions: Vero C1008, 96 h
[10] = Cytotoxicity in African green monkey Vero E6 cells assessed as reduction in cell viability; format: cell-based, Vero C1008; conditions: chlorocebus sabaeus
[11] = tested on: Hepatitis C virus; test: Antiviral activity against wild type HCV by qRT-PCR analysis based by Reed-Muench method; format: functional, organism-based, Hepacivirus hominis; summary of the method: as §1
[12] = tested on: Hepatitis C virus; test: Antiviral activity against HCV expressing NS3 A156T mutant by qRT-PCR analysis based by Reed-Muench method; format: functional, organism-based, Hepacivirus hominis
Summary of the method: (§3)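 Huh7.5 cells seeded at 3×10^4/cm², infected 24 h later with wild-type or mutant HCV stock while compound or solvent was added at the same time. Intracellular HCV RNA measured by qRT-PCR at 72 h, normalised to GAPDH, 2^-ΔCT method. EC50 by Reed & Muench from eight-step 1:5 serial dilutions, triplicate wells.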

[13] = tested on: Hepatitis C virus; test: Antiviral activity against HCV expressing NS5B S282T mutant by qRT-PCR analysis based by Reed-Muench method; format: functional, organism-based, Hepacivirus hominis; summary of the method: as §3
[14] = Toxicity in Kunming mouse assessed as effect on AST level at 250 to 1000 mg/kg dosed via single oral gavage and measured on day 7 post treatment; format: organism-based; conditions: in vivo
Summary of the method: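 Kunming mice, 4 groups of n = 6 (3 male, 3 female). Fasted from 12 h before to 1 h after dosing. Single oral gavage of 250, 500 or 1000 mg/kg suspended in 0.5% CMC-Na, or vehicle alone. Followed for 7 days: survival, body weight before and at day 7. Day-7 blood taken for AST, ALT, urea nitrogen and creatinine.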

[15] = AUC (0 to 72 hrs) in Sprague-Dawley rat at 5 mg/kg, iv measured after 0.08 to 72 hrs post dose by LC-MS/MS analysis; format: ADME, organism-based; parameters: time < 72 hr, dose 5 mg/kg, route intravenous; conditions: in vivo
Summary of the method: (§4)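 Single dose to fasted (12 h) animals: oral gavage 15 mg/kg as suspension in 0.5% CMC-Na, or iv 5 mg/kg dissolved in citric acid buffer pH 5.0 with 2.5% DMSO. Jugular vein blood on heparin at 0.08 (iv only) to 72 h. Plasma assayed by LC-MS/MS; parameters from noncompartmental analysis.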

[16] = Drug level in Sprague-Dawley rat at 5 mg/kg, iv measured after 72 hrs post dose by LC-MS/MS analysis; format: ADME, organism-based; conditions: in vivo, read-out: Drug uptake; summary of the method: as §4
[17] = Tmax in Sprague-Dawley rat at 15 mg/kg, po measured after 0.08 to 72 hrs post dose by LC-MS/MS analysis; format: ADME, organism-based; conditions: in vivo
[18] = Cmax in Sprague-Dawley rat at 15 mg/kg, po measured after 0.08 to 72 hrs post dose by LC-MS/MS analysis; format: ADME, organism-based; parameters: dose 15 mg/kg, route oral; conditions: in vivo; summary of the method: as §4
[19] = Drug level in Sprague-Dawley rat at 15 mg/kg, po measured after 24 hrs post dose by LC-MS/MS analysis; format: ADME, organism-based; conditions: in vivo, read-out: Drug uptake; summary of the method: as §4
[20] = Drug level in Sprague-Dawley rat at 15 mg/kg, po measured after 72 hrs post dose by LC-MS/MS analysis; format: ADME, organism-based; conditions: in vivo, read-out: Drug uptake; summary of the method: as §4
[21] = Oral bioavailability in Sprague-Dawley rat at 5 mg/kg measured after 0.08 to 72 hrs after dose by LC-MS/MS analysis; format: ADME, organism-based; conditions: in vivo
[22] = Half life in beagle dog at 5 mg/kg, iv measured after 0.08 to 72 hrs post dose by LC-MS/MS analysis; format: ADME, organism-based, Canis lupus familiaris; conditions: in vivo
[23] = AUC (0 to 72 hrs) in beagle dog at 5 mg/kg, iv measured after 0.08 to 72 hrs post dose by LC-MS/MS analysis; format: ADME, organism-based, Canis lupus familiaris; parameters: time < 72 hr, dose 5 mg/kg, route intravenous; conditions: in vivo; summary of the method: as §4
[24] = Apparent Volume of distribution in beagle dog at 5 mg/kg, iv measured after 0.08 to 72 hrs post dose by LC-MS/MS analysis; format: ADME, organism-based, Canis lupus familiaris; conditions: in vivo, read-out: Vz; summary of the method: as §4
[25] = Clearance in beagle dog at 5 mg/kg, iv measured after 0.08 to 72 hrs post dose by LC-MS/MS analysis; format: ADME, organism-based, Canis lupus familiaris; conditions: in vivo; summary of the method: as §4
[26] = Half life in beagle dog at 15 mg/kg, po measured after 0.08 to 72 hrs post dose by LC-MS/MS analysis; format: ADME, organism-based, Canis lupus familiaris; conditions: in vivo; summary of the method: as §4
[27] = Cmax in beagle dog at 15 mg/kg, po measured after 0.08 to 72 hrs post dose by LC-MS/MS analysis; format: ADME, organism-based, Canis lupus familiaris; parameters: dose 15 mg/kg, route oral; conditions: in vivo; summary of the method: as §4
[28] = Drug level in beagle dog at 15 mg/kg, po measured after 24 hrs post dose by LC-MS/MS analysis; format: ADME, organism-based, Canis lupus familiaris; conditions: in vivo, read-out: Drug uptake; summary of the method: as §4
[29] = Drug level in beagle dog at 15 mg/kg, po measured after 72 hrs post dose by LC-MS/MS analysis; format: ADME, organism-based, Canis lupus familiaris; conditions: in vivo, read-out: Drug uptake; summary of the method: as §4

For CN(C)CCN(C)c1ccc(C#N)c(CN2CCN(c3ccc(Cl)cc3)CC2)c1, the Activity ([1]; Hepacivirus hominis) was “Dose-dependent effect”, the EC50 ([1]; J6/JFH/JC1, Huh7.5, 72 h) was 22 nM and the CC50 at 96 h [2] was 12800 to 14800 nM. For the same compound, the EC50 [3] was 83 to 125 nM, the Activity [4] was “inactive” and the Activity [5] was “Active”. For the same compound, the Activity [6] was “Dose-dependent effect”, the Activity [7] was “Dose-dependent effect” and the EC50 [8] was 7410 nM. It also gave an EC50 [9] of 5150 nM, a CC50 [10] of 18400 nM and an EC50 [11] of 3 nM. For the same compound, the EC50 [12] was 1.9 nM, the EC50 [13] was 4.4 nM and the Activity [14] was “Non-Toxic”. For the same compound, the AUC(0-t) at 72 h [15] was 5420 ng·h/mL, the concentration at 72 h [16] was 9.2 ng/mL and the Tmax [17] was 3.08 h. The Cmax [18] was 501 ng/mL, the concentration at 24 h [19] was 119 ng/mL and the concentration at 72 h [20] was 13.7 ng/mL. For the same compound, the bioavailability [21] was 39%, the half-life [22] was 7.28 h and the AUC(0-t) at 72 h [23] was 1070 ng·h/mL. The Vd [24] was 49.2 L/kg, the clearance [25] was 79.2 mL/min/kg and the half-life [26] was 12.7 h. For the same compound, the Cmax [27] was 94.5 ng/mL, the concentration at 24 h [28] was 15.6 ng/mL and the concentration at 72 h [29] was 0.69 ng/mL.
